What all share (format): functional, cell-based
The subject of assay [1] is KB. Nature of the assay: Cytotoxicity against human KB cells after 72 hrs by MTT assay. A digest of the protocol:
(§1)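 Log-phase cells: KB, CNE2, MGC-803 and GLC-82 grown in RPMI 1640 + 10% fetal calf serum; MCF-7 in DMEM + 10% fetal calf serum. Seeded at 1.5×10⁴ cells/mL (KB), 2.0×10⁴ (CNE2, MGC-803, GLC-82) or 2.5×10⁴ (MCF-7), 37 °C, 5% CO₂, 24 h. Compound exposure 72 h, 37 °C. MTT (5 mg/mL saline stock) 3 h. A570, reference 655 nm. IC₅₀ versus untreated control, ≥3 experiments.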
(In general: Tetrazolium dyes change colour on reduction, which living cells bring about.)

Assay [2] relates to MCF7. Nature of the assay: Cytotoxicity against human MCF7 cells after 72 hrs by MTT assay. Conditions: MCF7, 72 h. An outline of the steps:
as §1

In assay [3] the test system is MGC-803. Description: Cytotoxicity against human MGC803 cells after 72 hrs by MTT assay. Conditions: MGC-803, 72 h. A digest of the protocol: as §1
Assay [4] can be described thus: Cytotoxicity against human GLC82 cells after 72 hrs by MTT assay. Conditions: GLC82, 72 h. A digest of the protocol: as §1
Assay [5] in a line: Cytotoxicity against human CNE2 cells after 72 hrs by MTT assay. The note with it: CNE-2, 72 h. An outline of the steps:
as §1

What is called IC50 is the concentration needed to halve the response being measured.

Where only a bound is given, the exact number is not on record here.

Consider `COc1ccccc1C(=O)NC(=S)NNc1ncnc2ccccc12`, for which the IC50 in assay [1] is more than 50 µM; in assay [2] it was 8.7 µM; in assay [3] it was 14.3 µM; in assay [4], 9.5 µM; in assay [5], 15.7 µM.
As for `O=C(NC(=S)NNc1ncnc2ccccc12)c1ccc(F)cc1`, the IC50 in assay [1] came to 1.87 µM; in assay [2], 4.59 µM; in assay [3] it was 3.6 µM; in assay [4], 6.07 µM; in assay [5], 2.84 µM.
Regarding `Cc1ccccc1C(=O)NC(=S)NNc1ncnc2ccccc12`, the IC50 was found to be 2.77 µM in assay [1]; 16.5 µM in assay [2]; 4.24 µM in assay [3]; 13.2 µM in assay [4]; 5.46 µM in assay [5].
Regarding `Cc1ccc(C(=O)NC(=S)NNc2ncnc3ccccc23)cc1`, the IC50 came out at 10.1 µM in assay [1]; 7.82 µM in assay [2]; 3.76 µM in assay [3]; 11.2 µM in assay [4]; 17.2 µM in assay [5].
Regarding `O=c1[nH]cc(F)c(=O)[nH]1` [FLUOROURACIL], the IC50 in assay [1] turned out to be 8.28 µM; in assay [2], 14.2 µM; in assay [3], 18.5 µM; in assay [4], 17.4 µM; in assay [5] it was 15.1 µM.
Consider `O=C(NC(=S)NNc1ncnc2ccccc12)c1cccc(Cl)c1`, for which the IC50 in assay [1] was determined as 4.74 µM; in assay [2], 3.54 µM; in assay [3] it was 4.54 µM; in assay [4], 3.24 µM; in assay [5], 2.92 µM.
Taken in the same sequence, the figures for `COc1cc2ncnc(NNC(=S)NC(=O)c3ccccc3OC)c2cc1OC` were 3.85 µM, 8.8 µM, 1.59 µM, 16 µM and 8.41 µM.
With `O=C(NC(=S)NNc1ncnc2ccccc12)c1ccccc1Cl`, the IC50 in assay [1] is 7.71 µM; in assay [2], 10.5 µM; in assay [3] it was 9.14 µM; in assay [4], 10.8 µM; in assay [5] it was 6.09 µM.
As to `COc1cc2ncnc(NNC(=S)NC(=O)c3ccc(Cl)cc3)c2cc1OC`, the IC50 in assay [1] came out at 4.59 µM; in assay [2], 8.94 µM; in assay [3], 3.71 µM; in assay [4], 9.62 µM; in assay [5] it was 7.53 µM.
Consider `COc1cc2ncnc(NNC(=S)NC(=O)c3cccc(Cl)c3)c2cc1OC`, for which the half-inhibitory concentration (IC50) in assay [1] was 4.83 µM; in assay [2] it was 11.5 µM; in assay [3], 4.06 µM; in assay [4], 8.37 µM; in assay [5], 7.46 µM.
For `COc1cc2ncnc(NNC(=S)NC(=O)c3ccc(C)cc3)c2cc1OC`, the IC50 is 24.2 µM in assay [1]; 22.3 µM in assay [2]; 19.7 µM in assay [3]; 29.9 µM in assay [4]; 33.3 µM in assay [5].
As for `COc1cc2ncnc(NNC(=S)NC(=O)c3ccccc3)c2cc1OC`, the IC50 in assay [1] was determined as 3.77 µM; in assay [2], 6.99 µM; in assay [3] it was 3.05 µM; in assay [4], 6.55 µM; in assay [5], 8.18 µM.
With `COc1cc2ncnc(NNC(=S)NC(=O)c3ccccc3Cl)c2cc1OC`, the IC50 in assay [1] was determined as 3.56 µM; in assay [2] it was 23.1 µM; in assay [3], 6.44 µM; in assay [4], 10 µM; in assay [5], 9.67 µM.
On to `O=C(NC(=S)NNc1ncnc2ccccc12)c1ccccc1`, for which the IC50 in assay [1] amounted to 2.33 µM; in assay [2], 5.96 µM; in assay [3], 6.99 µM; in assay [4] it was 8.37 µM; in assay [5] it was 1.49 µM.
Taken in the same sequence, the figures for `COc1cc2ncnc(NNC(=S)NC(=O)c3ccc(C(F)(F)F)cc3)c2cc1OC` were 8.84 µM, 16.8 µM, 9.28 µM, 16.5 µM and 16.5 µM.
On to `COc1cc2ncnc(NNC(=S)NC(=O)c3ccccc3C)c2cc1OC`, for which the IC50 in assay [1] came out at 11.4 µM; in assay [2] it was 19.3 µM; in assay [3], 11.1 µM; in assay [4], 21.5 µM; in assay [5], 10.5 µM.
`O=C(NC(=S)NNc1ncnc2ccccc12)c1ccc(Cl)cc1`: the IC50 amounted to 3.94 µM in assay [1]; 5.96 µM in assay [2]; 1.86 µM in assay [3]; 6.68 µM in assay [4]; 1.53 µM in assay [5].
As for `COc1cc2ncnc(NNC(=S)NC(=O)c3ccc(F)cc3)c2cc1OC`, the IC50 in assay [1] stood at 4.53 µM; in assay [2] it was 25.8 µM; in assay [3], 8.3 µM; in assay [4], 15.3 µM; in assay [5] it was 16.1 µM.
For `O=C(NC(=S)NNc1ncnc2ccccc12)c1ccccc1F`, in that order: 2.51 µM, 5.02 µM, 5.01 µM, 6.46 µM and 4.61 µM.
For `O=C(NC(=S)NNc1ncnc2ccccc12)c1ccc(C(F)(F)F)cc1`, in that order: 7.92 µM, 8.05 µM, 10.6 µM, 12.2 µM and 22.5 µM.
For `COc1cc2ncnc(NNC(=S)NC(=O)c3ccccc3F)c2cc1OC`, the IC50 was 4.07 µM in assay [1]; 8.5 µM in assay [2]; 2.39 µM in assay [3]; 8.64 µM in assay [4]; 12.7 µM in assay [5].

For the origin of these results see ChEMBL document CHEMBL2040758, “Synthesis and antitumor activity of novel quinazoline derivatives containing thiosemicarbazide moiety” (Eur J Med Chem, 2012).
